From ChEMBL document CHEMBL4364354, “A Bioreductive Prodrug of Cucurbitacin B Significantly Inhibits Tumor Growth in the 4T1 Xenograft Mice Model” (ACS Med Chem Lett, 2019)
pIC50: −log10 of the molar value. Calls of active or inactive are those of the source. The calls are words filed in the database; no cut-off is given here.

Key:
[1] = Stability of the compound in DMEM medium with 10% FBS incubated for 72 hrs by HPLC analysis
Summary of the method: (§1)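 Prodrugs were held in DMEM with 10% FBS for up to 72 h. The fraction of intact compound remaining over time was followed by HPLC.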

[2] = Stability of the compound in DMEM medium with 10% FBS assessed as compound remaining incubated for 24 hrs by HPLC analysis; summary of the method: as §1
MCF7 [3] = experiment: Cytotoxicity against human MCF7 cells assessed as reduction in cell viability incubated for 48 hrs by MTT assay; assay type: functional, cell-based; conditions: for pIC50: MCF7, 48 h
Summary of the method: (§2)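 MTT assay on MCF-7 breast cancer cells and noncancerous Vero cells, with tamoxifen as positive control. One MCF-7 arm was pretreated with the NQO1 inhibitor dicoumarol. IC50 values are from three experiments. Cytotoxicity index is the IC50 of the prodrug in Vero cells relative to the parent cucurbitacin B IC50 in Vero cells.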

Vero = experiment: Cytotoxicity against African green monkey Vero cells assessed as reduction in cell viability incubated for 48 hrs by MTT assay; assay type: cell-based; conditions: Chlorocebus sabaeus; summary of the method: as §2
MCF7 [4] = experiment: Cytotoxicity against human MCF7 cells assessed as reduction in cell viability incubated for 48 hrs in presence of NQO1 inhibitor dicoumarol by MTT assay; assay type: functional, cell-based; conditions: MCF7, 48 h; summary of the method: as §2
[5] = Cytotoxicity index, ratio of compound IC50 to cucurbitacin B IC50 for cytotoxicity against African green monkey Vero cells by MTT assay; assay type: cell-based; conditions: chlorocebus sabaeus, read-out: Ratio IC50; summary of the method: as §2
[6] = Drug uptake in human MCF7 cells assessed as compound remaining in culture medium at 25 uM incubated for 24 hrs by HPLC analysis; assay type: ADME, cell-based; conditions: mcf7, 24 h
Summary of the method: (§3)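 MCF-7 cells were exposed to 25 μM prodrug for 24 h, then lysed. Prodrug concentrations in culture medium and in cell lysate were measured by HPLC against a calibration curve.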

[7] = biological target: T1, NAD(P)H dehydrogenase [quinone] 1 (Homo sapiens, UniProt P15559); experiment: Prodrug activation in human MCF7 cells assessed as NQO1-mediated (R)-6-hydroxy-6-((2S,8S,9R,10R,13R,14S,16R,17R)-16-hydroxy-4,4,9,13,14-pentamethyl-2-(methyl(3-(methylamino)propyl)carbamoyloxy)-3,11-dioxo 2,3,4,7,8,9,10,11,12,13,14,15,16,17-tetradecahydro-1H-cyclopenta[a]phenanthren-17-yl)-2-methyl-5-oxohept-3-en-2-yl acetate metabolite formation at 25 uM incubated for 24 hrs by HPLC analysis; assay type: ADME, cell-based; conditions: mcf7, 24 h
T1 sequence (P15559 whole entry): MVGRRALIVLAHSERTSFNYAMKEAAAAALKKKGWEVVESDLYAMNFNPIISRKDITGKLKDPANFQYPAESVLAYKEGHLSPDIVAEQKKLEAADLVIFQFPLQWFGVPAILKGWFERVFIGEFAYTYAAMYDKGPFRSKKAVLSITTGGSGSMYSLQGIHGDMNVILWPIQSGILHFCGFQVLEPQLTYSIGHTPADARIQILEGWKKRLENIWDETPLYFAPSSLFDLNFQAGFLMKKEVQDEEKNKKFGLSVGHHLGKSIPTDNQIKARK

4T1 [8] = experiment: Antitumor activity against mouse 4T1 cells implanted in BALB/c mouse assessed as tumor growth inhibition at 5 mg/kg/day, ip for 2 weeks measured daily during compound dosing by digital caliper method relative to control; assay type: functional; conditions: 4T1, ip, 336 h, read-out: TGI
4T1 [9] = experiment: Antitumor activity against mouse 4T1 cells xenografted in BALB/c mouse assessed as tumor weight at 3 to 10 mg/kg/day, ip for 2 weeks (reference value: 500 to 700 mg); assay type: functional
[10] = Toxicity in BALB/c mouse implanted with mouse 4T1 cells assessed as body weight at 3 mg/kg/day, ip for 2 weeks measured daily during compound dosing (reference value: -1.48 %); assay type: organism-based; conditions: in vivo, 336 h
[11] = Toxicity in BALB/c mouse implanted with mouse 4T1 cells assessed as body weight at 5 mg/kg/day, ip for 2 weeks measured during compound dosing (reference value: -1.48 %); assay type: organism-based; conditions: in vivo, 336 h
[12] = Toxicity in BALB/c mouse implanted with mouse 4T1 cells assessed as body weight at 10 mg/kg/day, ip for 2 weeks measured daily during compound dosing (reference value: -1.48 %); assay type: organism-based; conditions: in vivo, 336 h
[13] = biological target: T1, NAD(P)H dehydrogenase [quinone] 1; experiment: Prodrug activation in human MCF7 cells assessed as NQO1-mediated CuB release in cell lysate at 25 uM incubated for 24 hrs by HPLC analysis; assay type: subcellular; conditions: mcf7, 24 h
[14] = biological target: T1, NAD(P)H dehydrogenase [quinone] 1; experiment: Prodrug activation in human MCF7 cells assessed as NQO1-mediated CuB release at 25 uM incubated for 24 hrs by HRMS analysis; assay type: cell-based; conditions: mcf7, 24 h
[15] = biological target: T1, NAD(P)H dehydrogenase [quinone] 1; experiment: Prodrug activation in human MCF7 cells assessed as NQO1-mediated (R)-6-hydroxy-6-((2S,8S,9R,10R,13R,14S,16R,17R)-16-hydroxy-4,4,9,13,14-pentamethyl-2-(methyl(3-(methylamino)propyl)carbamoyloxy)-3,11-dioxo 2,3,4,7,8,9,10,11,12,13,14,15,16,17-tetradecahydro-1H-cyclopenta[a]phenanthren-17-yl)-2-methyl-5-oxohept-3-en-2-yl acetate formation at 25 uM incubated for 24 hrs by HRMS analysis; assay type: cell-based; conditions: mcf7, 24 h
[16] = biological target: T1, NAD(P)H dehydrogenase [quinone] 1; experiment: Prodrug activation in human MCF7 cells assessed as NQO1-mediated cucurbitacin B formation by ESI-TOFMS analysis; assay type: cell-based
[17] = biological target: T1, NAD(P)H dehydrogenase [quinone] 1; experiment: Prodrug activation in human MCF7 cells assessed as appearance of extended m/z range to 1000 at 25 uM measured after 24 hrs by HRMS analysis; assay type: cell-based; conditions: mcf7, 24 h
4T1 [18] = experiment: Antitumor activity against mouse 4T1 cells implanted in BALB/c mouse assessed as tumor growth inhibition at 3 to 10 mg/kg/day, ip for 2 weeks measured daily during compound dosing by digital caliper method; assay type: functional, organism-based
[19] = biological target: T1, NAD(P)H dehydrogenase [quinone] 1; experiment: Prodrug activation in human MCF7 cell lysate assessed as NQO1-mediated 1,3-dimethyltetrahydropyrimidin-2(1H)-one formation at 25 uM incubated for 24 hrs by HPLC analysis; assay type: subcellular; conditions: mcf7, 24 h
[20] = biological target: T1, NAD(P)H dehydrogenase [quinone] 1; experiment: Prodrug activation in human MCF7 cells assessed as NQO1-mediated (R)-6-hydroxy-6-((2S,8S,9R,10R,13R,14S,16R,17R)-16-hydroxy-4,4,9,13,14-pentamethyl-2-(methyl(3-(methylamino)propyl)carbamoyloxy)-3,11-dioxo 2,3,4,7,8,9,10,11,12,13,14,15,16,17-tetradecahydro-1H-cyclopenta[a]phenanthren-17-yl)-2-methyl-5-oxohept-3-en-2-yl acetate formation by ESI-TOFMS analysis; assay type: cell-based
[21] = biological target: T1, NAD(P)H dehydrogenase [quinone] 1; experiment: Prodrug activation in human MCF7 cells assessed as NQO1-mediated 6-hydroxy-4,4,5,7,8-pentamethylchroman-2-one formation at 25 uM incubated for 24 hrs by HRMS analysis; assay type: cell-based; conditions: mcf7, 24 h
[22] = Drug uptake in human MCF7 cell lysate at 25 uM incubated for 24 hrs by HPLC analysis; assay type: ADME, subcellular; conditions: mcf7, 24 h; summary of the method: as §3
[23] = biological target: T1, NAD(P)H dehydrogenase [quinone] 1; experiment: Prodrug activation in human MCF7 cells assessed as NQO1-mediated ((R)-6-((2S,8S,9R,10R,13R,14S,16R,17R)-2-(3-aminopropylcarbamoyloxy)-16-hydroxy-4,4,9,13,14-pentamethyl-3,11-dioxo-2,3,4,7,8,9,10,11,12,13,14,15,16,17-tetradecahydro-1H-cyclopenta[a]phenanthren-17-yl)-6-hydroxy-2-methyl-5-oxohept-3-en-2-yl acetate formation at 25 uM incubated for 24 hrs by HRMS analysis; assay type: cell-based; conditions: mcf7, 24 h
[24] = biological target: T1, NAD(P)H dehydrogenase [quinone] 1; experiment: Prodrug activation in human MCF7 cells assessed as NQO1-mediated ((R)-6-((2S,8S,9R,10R,13R,14S,16R,17R)-2-(3-aminopropylcarbamoyloxy)-16-hydroxy-4,4,9,13,14-pentamethyl-3,11-dioxo-2,3,4,7,8,9,10,11,12,13,14,15,16,17-tetradecahydro-1H-cyclopenta[a]phenanthren-17-yl)-6-hydroxy-2-methyl-5-oxohept-3-en-2-yl acetate metabolite formation at 25 uM incubated for 24 hrs by HPLC analysis; assay type: ADME, cell-based; conditions: mcf7, 24 h
[25] = biological target: T1, NAD(P)H dehydrogenase [quinone] 1; experiment: Prodrug activation in human MCF7 cell lysate assessed as NQO1-mediated tetrahydropyrimidin-2(1H)-one formation at 25 uM incubated for 24 hrs by HPLC analysis; assay type: subcellular; conditions: mcf7, 24 h
[26] = biological target: T1, NAD(P)H dehydrogenase [quinone] 1; experiment: Prodrug activation in human MCF7 cells assessed as NQO1-mediated ((R)-6-((2S,8S,9R,10R,13R,14S,16R,17R)-2-(3-aminopropylcarbamoyloxy)-16-hydroxy-4,4,9,13,14-pentamethyl-3,11-dioxo-2,3,4,7,8,9,10,11,12,13,14,15,16,17-tetradecahydro-1H-cyclopenta[a]phenanthren-17-yl)-6-hydroxy-2-methyl-5-oxohept-3-en-2-yl acetate formation by ESI-TOFMS analysis; assay type: cell-based
[27] = Prodrug activation in human MCF7 cell cultured in DMEM medium with 10% FBS at 25 uM incubated for 24 hrs by HPLC analysis; assay type: cell-based; conditions: mcf7, 24 h
[28] = Toxicity in BALB/c mouse implanted with mouse 4T1 cells assessed as death at 3 mg/kg/day, ip measured after 1 day; assay type: organism-based; conditions: in vivo, 24 h
Summary of the method: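 BALB/c mice carrying 4T1 breast cancer cell tumours received the test agent once a day, dosed in mg/kg/d. An untreated control group ran alongside. Tumour volume and body weight were followed over the treatment period, survival was recorded after dosing began, and tumours were excised and weighed after sacrifice.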

Compound	Stability [1]	Stability [2] [%]	pIC50 (MCF7 [3])	pIC50 (Vero)	pIC50 (MCF7 [4])	selectivity ratio [5]	Drug metabolism [13]	Drug metabolism [14]	Drug metabolism [16]	Drug metabolism [17]	Drug metabolism [21]	Drug uptake [22]	inhibition (MCF7 [3])	Activity (Vero)	other results
CC(=O)OC(C)(C)/C=C/C(=O)[C@](C)(O)[C@H]1[C@H](O)C[C@@]2(C)[C@@H]3CC=C4[C@@H](C[C@H](OC(=O)N(C)CCCN(C)C(=O)CC(C)(C)C5=C(C)C(=O)C(C)=C(C)C5=O)C(=O)C4(C)C)[C@]3(C)C(=O)C[C@]12C	Stable	> 90	4.74	4.91	< 4.00	310	Metabolite_Detected	Metabolite_Detected	Metabolite_Detected	Metabolite_Notdetected	Metabolite_Detected	Not Active			Drug uptake [6]: 8.39 µM; Drug metabolism [7]: Metabolite_Detected; inhibition in vivo at 5 mg/kg/day (4T1 [8]): 53.8%; Activity (4T1 [9]): <400 mg; Activity [10]: 6.46%; Activity [11]: 5.27%; Activity [12]: -2.49%; Drug metabolism [15]: Metabolite_Detected; TGI (4T1 [18]): Active; Drug metabolism [19]: Metabolite_Notdetected; Drug metabolism [20]: Metabolite_Detected
Cc1c(C)c2c(c(C)c1O)C(C)(C)CC(=O)O2													inactive	Non-Toxic	
Cc1c2ccncc2c(C)c2c1[nH]c1ccccc12 [ELLIPTECINE]				5.39											
CC(=O)OC(C)(C)/C=C/C(=O)[C@](C)(O)[C@H]1[C@H](O)C[C@@]2(C)[C@@H]3CC=C4[C@@H](C[C@H](OC(=O)NCCCNC(=O)CC(C)(C)C5=C(C)C(=O)C(C)=C(C)C5=O)C(=O)C4(C)C)[C@]3(C)C(=O)C[C@]12C	Stable	> 90	4.81	5.73	< 4.00	46.8	Metabolite_Detected	Metabolite_Detected	Metabolite_Detected	Metabolite_Notdetected	Metabolite_Detected	Not Active			Drug metabolism [23]: Metabolite_Detected; Drug metabolism [24]: Metabolite_Detected; Drug metabolism [25]: Metabolite_Notdetected; Drug metabolism [26]: Metabolite_Detected; Drug metabolism [27]: Metabolite_Detected
CC(=O)OC(C)(C)/C=C/C(=O)[C@](C)(O)[C@H]1[C@H](O)C[C@@]2(C)[C@@H]3CC=C4[C@@H](C[C@H](O)C(=O)C4(C)C)[C@]3(C)C(=O)C[C@]12C			4.92	7.40	5.01										Activity [28]: Toxic
CC(=O)OC(C)(C)/C=C/C(=O)[C@](C)(O)[C@H]1[C@H](O)C[C@@]2(C)[C@@H]3CC=C4[C@@H](C[C@H](OC(=O)CC(C)(C)C5=C(C)C(=O)C(C)=C(C)C5=O)C(=O)C4(C)C)[C@]3(C)C(=O)C[C@]12C	Stable	> 90	4.78	7.15	< 4.00	1.75	Metabolite_Detected	Metabolite_Detected	Metabolite_Detected	Metabolite_Notdetected	Metabolite_Detected	Not Active			Drug uptake [6]: 6.21 µM
O=C1NCCCN1													inactive	Non-Toxic	
CN1CCCN(C)C1=O													inactive	Non-Toxic	
CC/C(=C(\c1ccccc1)c1ccc(OCCN(C)C)cc1)c1ccccc1 [TAMOXIFEN]															inhibition in vivo at 5 mg/kg/day (4T1 [8]): 55%; Activity [11]: 4.99%
